# A selection: hits, their analogues and other compounds. The true share with any hit is near 1%.
# PDI turbidity = inhibitors of human PDI, primary screen, biochemical, turbidity, single point, plate reader. Protein disulfide-isomerase (Homo sapiens), P07237. 350,000 tested, 0.052% active. inhibition, % at 10 µM. PDI insulin aggregation turbidity, A650, 90 min. AID 588391, 2011;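 active = mean inhibition across replicates of 30% or more, whatever share of single replicates reach that level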
# Target sequence (P07237 whole entry, looked up): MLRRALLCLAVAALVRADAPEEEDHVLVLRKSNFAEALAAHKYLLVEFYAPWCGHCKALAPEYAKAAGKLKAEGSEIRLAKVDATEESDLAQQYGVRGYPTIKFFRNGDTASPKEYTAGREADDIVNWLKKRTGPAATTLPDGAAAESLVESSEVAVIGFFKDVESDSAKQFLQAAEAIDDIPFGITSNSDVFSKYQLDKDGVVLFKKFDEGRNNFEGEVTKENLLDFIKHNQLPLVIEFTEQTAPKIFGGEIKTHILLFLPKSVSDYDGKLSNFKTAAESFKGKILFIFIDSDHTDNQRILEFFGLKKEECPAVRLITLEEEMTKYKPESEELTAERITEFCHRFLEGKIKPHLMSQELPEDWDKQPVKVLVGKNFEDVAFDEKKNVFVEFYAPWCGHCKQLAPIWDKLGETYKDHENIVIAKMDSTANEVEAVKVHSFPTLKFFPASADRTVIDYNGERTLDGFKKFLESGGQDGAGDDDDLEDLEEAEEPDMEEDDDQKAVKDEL
# IMP-1 inh-1 = IMP-1 metallo-beta-lactamase inhibitors, primary screen, biochemical, epi-absorbance readout, Pseudomonas aeruginosa enzyme; purified IMP-1, nitrocefin hydrolysis, epi-absorbance fluorescence; AID 1556, 2009; metallo-beta-lactamase IMP-1 (Pseudomonas aeruginosa); inhibition, % at 5.6 µM; 290,000 tested, 0.45% active;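 active = inhibition above the mean plus 3 SD of all compounds in the same screening run, cut at about 4.5% in these data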;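 note: 0% = IMP-1 with DMSO and 100% = DMSO wells lacking enzyme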
#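 system = purified recombinant IMP-1 beta-lactamase | amount = 0.2 nM IMP-1, as dispensed | medium = HEPES buffer pH 7.1 with ZnSO4 and Brij 35 | times = 25 °C, 15 min preincubation, 25 min reaction | detection = plate fluorescence quenching by hydrolysis product, ex 480/em 530 nm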
# PvdQ acylase = P. aeruginosa PvdQ acylase inhibitors, primary screen, biochemical, fluorescence, plate reader and imaging, single point | PvdQ acylase [Pseudomonas aeruginosa LESB58] | purified PvdQ acylase | inhibition, % at 10 µM | 340,000 tested, 0.063% active; in the data active = inhibition above about 30%, passing the limit was not always enough;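 note: 0% = vehicle neutral wells and 100% = reference inhibitor wells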
# VIM-2 inhibitor = VIM-2 metallo-beta-lactamase inhibitors, primary screen, biochemical, epi-absorbance readout, Pseudomonas aeruginosa enzyme; purified VIM-2, nitrocefin hydrolysis, epi-absorbance fluorescence; inhibition, % at 5.6 µM; 290,000 tested, 0.89% active;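 active = inhibition above the mean of all tested compounds plus 3 SD, cutoff set per screening run, cut at about 7.5% in these data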;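 note: red hydrolysis product quenches plate fluorescence so inhibitors raise well fluorescence; 0% = enzyme with DMSO and 100% = DMSO without enzyme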
# PglD DTNB = C. jejuni PglD acetyltransferase inhibitors, primary screen, biochemical, DTNB colorimetric, single point; UDP-N-acetylbacillosamine N-acetyltransferase PglD (Campylobacter jejuni); purified PglD enzyme, DTNB colorimetric CoA detection; inhibition, % at 12.5 µM; 360,000 tested, 0.098% active; AID 602405, 2012; in the data active = inhibition above about 16%, passing the limit was not always enough
# ERp5 inh = inhibitors of ERp5-driven insulin aggregation, primary screen, biochemical, turbidity, absorbance 650 nm, single point; Protein disulfide-isomerase A6 (Homo sapiens), Q15084; 90 min; inhibition, % at 9.99 µM; 350,000 tested, 0.05% active;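 active = mean replicate inhibition above about 25%, with every replicate also reaching it, limit read from the data, passing the limit was not always enough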
# IMP-1 inh-2 = IMP-1 metallo-beta-lactamase inhibitors, confirmation, selectivity assay for selective VIM-2 inhibitor project, biochemical, epi-absorbance readout, triplicate; purified IMP-1, nitrocefin hydrolysis, epi-absorbance fluorescence; AID 1856, 2009; inhibition, % at 5.6 µM; shares compounds with VIM-2 inhibitor; 1,300 tested, under 10 active; call rule not given here;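 note: 0% = enzyme with vehicle and 100% = vehicle without enzyme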
# VIM-2 FRET inh = VIM-2 inhibitors in FRET format, confirmation, artefact control for selective VIM-2 inhibitor project, biochemical, epi-absorbance artifact exclusion. shares compounds with VIM-2 inhibitor. inhibition, % at 5.6 µM. purified VIM-2, CCF2 FRET substrate hydrolysis. 1,300 tested, 23% active. AID 1857, 2009;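 active = inhibition above the mean of all tested compounds plus 3 SD, cut at about 19% in these data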;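 note: 0% = VIM-2 plus DMSO and 100% = no enzyme wells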
# TEM-1 inh = TEM-1 serine beta-lactamase inhibitors, counter-screen for VIM-2 inhibitor project, biochemical, epi-absorbance, HTS; shares compounds with VIM-2 inhibitor; Purified TEM-1, nitrocefin hydrolysis, epi-absorbance fluorescence; inhibition, % at 5.6 µM; 1,300 tested, 3% active;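 active = inhibition above that campaign's mean inhibition plus 3 SD, cut at about 0.46% in these data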;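 note: 0% = TEM-1 with DMSO and 100% = TEM-1 with 100 µM potassium clavulanate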
# Target sequence (P62593 whole entry, looked up): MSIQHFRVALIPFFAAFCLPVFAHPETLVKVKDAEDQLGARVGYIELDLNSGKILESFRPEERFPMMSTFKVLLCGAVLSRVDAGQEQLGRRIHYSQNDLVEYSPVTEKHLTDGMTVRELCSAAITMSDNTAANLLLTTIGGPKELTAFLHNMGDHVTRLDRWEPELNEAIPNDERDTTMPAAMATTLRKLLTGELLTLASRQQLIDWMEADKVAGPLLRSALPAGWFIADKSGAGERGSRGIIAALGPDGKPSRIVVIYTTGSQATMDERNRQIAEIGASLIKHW
# VIM-2 inh conf = VIM-2 metallo-beta-lactamase inhibitors, confirmation, biochemical, epi-absorbance, hits shared with IMP-1 screen; inhibition, % at 5.6 µM; shares compounds with VIM-2 inhibitor; 1,300 tested, 96% active; purified VIM-2, nitrocefin hydrolysis;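 active = inhibition of the VIM-2 beta-lactamase enzyme above about 11% from the earlier first-round screen, limit read from the data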;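 note: 0% = VIM-2 with DMSO and 100% = buffer wells without enzyme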
# An asterisk follows results filed as active; nt = no result shown.
SMILES,PDI turbidity,IMP-1 inh-1,PvdQ acylase,VIM-2 inhibitor,PglD DTNB,ERp5 inh,IMP-1 inh-2,VIM-2 FRET inh,TEM-1 inh,VIM-2 inh conf
Cc1cccn2c(=O)c3cc(C(=O)NCC4CCCO4)c(=N)n(CC4CCCO4)c3nc12 (stereo unspecified),4.8,-2.2,-37.9,1.0,2.5,-3.9,nt,nt,nt,nt
COc1ccc(CN(C)C[C@@H]2Oc3ccc(NC(=O)NC4CCCCC4)cc3CC(=O)N([C@H](C)CO)C[C@@H]2C)cc1,nt,nt,nt,nt,5.8,5.8,nt,nt,nt,nt
N#Cc1ccccc1CSc1nc(N2CCCCC2)nc(N2CCCCC2)n1,-4.6,-0.9,0.3,-3.0,0.3,nt,nt,nt,nt,nt
Cc1cc(C)n2nc(CC#N)c(C#N)c2n1,3.8,-2.1,-12.0,-1.3,nt,-2.3,nt,nt,nt,nt
Cc1cc(C)n2nc(/C(C#N)=C/c3ccccn3)c(C#N)c2n1,-5.9,-0.1,9.5,44.9*,-2.1,-5.3,-3.5,-27.7,-8.1,7.7*
CN1CCCC1CCNc1ccc2oc3ccccc3c(=O)c2c1 (stereo unspecified),nt,1.9,nt,15.7*,nt,-1.0,-1.8,-2.2,-4.8,17.5*
CC(C)NC(=O)Nc1ccc2c(c1)C(=O)N([C@@H](C)CO)C[C@@H](C)[C@@H](CN(C)C)O2,nt,nt,nt,nt,2.3,-8.7,nt,nt,nt,nt
COc1ccc(OC)c(C2/C(=C(/O)c3ccccc3)C(=O)C(=O)N2Cc2ccco2)c1 (stereo unspecified),6.8,-1.1,-0.5,66.5*,nt,-1.7,-2.7,76.7*,-5.8,70.3*
O=S1(=O)CCOC[C@H](c2ccccc2)N1Cc1ccccc1,7.4,-1.8,1.7,-0.8,7.3,4.5,nt,nt,nt,nt
Cc1nnc2c3ccccc3c(-c3cccs3)nn12,3.7,-2.3,-9.9,28.4*,nt,4.7,-3.4,1.0,-5.2,39.7*
C[C@H](CO)N1C[C@H](C)[C@H](CN(C)Cc2cccc(C(F)(F)F)c2)Oc2ncc(C#Cc3ccccc3)cc2C1=O,nt,nt,nt,nt,-4.7,6.3,nt,nt,nt,nt
O=C(Nc1ccc(F)cc1)N[C@@H]1C=C[C@@H](CC(=O)N2CCCCC2)O[C@@H]1CO,nt,nt,nt,nt,-3.8,-3.3,nt,nt,nt,nt
c1ccc(-c2nc(NCCCn3ccnc3)c3ccccc3n2)cc1,6.8,-2.8,-18.7,22.2*,nt,-1.3,-1.8,-16.0,-1.5,36.1*
O=C(Nc1ccc2nc(-c3cccnc3)[nH]c2c1)c1ccccc1F,3.7,-0.7,-4.2,48.9*,5.2,nt,-1.5,-0.5,-1.4,4.5
CO[C@@H]1CN(C)C(=O)c2cc(NC(=O)C3CC3)ccc2OC[C@@H](C)N(CCC(F)(F)F)C[C@@H]1C,nt,nt,nt,nt,-1.4,-4.7,nt,nt,nt,nt
O=C(CC(CC(=O)c1ccccc1)c1ccccc1)c1ccccc1,2.5,-1.9,-7.2,-3.4,3.6,0.5,nt,nt,nt,nt
CCN1CCN(C(=O)CCc2nc3ccccc3c(=O)[nH]2)CC1,3.2,-0.5,10.1,20.7*,-8.0,nt,-2.6,-2.5,-4.5,42.9*
CCc1n[nH]c(=S)n1/N=C/c1ccc(NC(C)=O)cc1,2.5,-3.2,-9.4,23.2*,1.3,-6.4,-3.7,61.4*,-6.6,45.7*
CCN(CC)S(=O)(=O)c1ccc(C(=O)NCc2ccc3[nH]c4c(c3c2)CCCC4)cc1,nt,-0.4,1.4,13.7*,-4.8,-0.2,-0.5,28.3*,-4.1,20.0*
Cc1cc([N+](=O)[O-])c(C)cc1-c1ccc(/C=N/n2cnnc2)o1,9.2,-3.2,-17.3,44.5*,7.2,3.3,-1.4,-1.4,-5.4,49.6*
CO[C@H]1CN(C)C(=O)c2cc(NC(=O)NC3CCCC3)ccc2OC[C@@H](C)N(CC2CC2)C[C@H]1C,nt,nt,nt,nt,nt,0.1,nt,nt,nt,nt
Cc1ccc2cccnc2c1N,5.1,-3.2,-3.0,15.8*,-1.3,1.9,-2.6,-9.8,-5.3,40.5*
COc1ccc(N2CCN(C(=O)CCCn3c(=O)c4cccn4c4cccnc43)CC2)cc1,-5.0,-2.4,4.4,0.5,-6.6,7.5,nt,nt,nt,nt
CN(C)CCOc1nc(-c2ccccc2)nc2c1oc1ccccc12,0.9,0.8,-4.9,5.4,-4.7,nt,nt,nt,nt,nt
Cc1cc(NC(=O)c2ccc(C)c([N+](=O)[O-])c2)no1,3.8,0.0,-8.4,1.4,nt,-0.2,nt,nt,nt,nt
SMILES,PDI turbidity,IMP-1 inh-1,PvdQ acylase,VIM-2 inhibitor,PglD DTNB,ERp5 inh,IMP-1 inh-2,VIM-2 FRET inh,TEM-1 inh,VIM-2 inh conf
CC(C)Cn1c(-c2ccco2)n[nH]c1=S,-32.0,-4.2,-14.5,17.3*,-3.4,nt,-3.4,49.3*,-7.9,31.3*
Cc1cc([N+](=O)[O-])c(C)cc1-c1ccc(/C=N/NC(=O)Cn2nnnc2N)o1,-0.5,-4.2,1.2,33.2*,nt,-6.6,-2.9,-11.3,-3.0,42.0*
CN1CCN(c2ccc(NC(=O)COc3cccc4ccccc34)cc2)CC1,4.8,-2.7,1.8,27.8*,-4.2,-1.1,-2.6,-4.6,-4.1,33.4*
CCN1CCN(c2ccc(NC(=O)COc3ccccc3Cl)cc2)CC1,-4.2,-1.7,-4.2,13.6*,-4.7,nt,-2.7,-0.5,-8.0,30.8*
CC(=NCCCn1ccnc1)c1c(C)[nH]n(-c2ccc([N+](=O)[O-])cc2)c1=O,3.3,-2.5,-9.2,12.5*,4.8,0.3,-1.8,-15.8,-3.0,34.1*
Cc1noc(C)c1NC(=O)NCC[C@@H]1CC[C@H](NC(=O)c2ccncc2)[C@H](CO)O1,nt,nt,nt,nt,-1.9,2.9,nt,nt,nt,nt
C[C@@H]1CN([C@H](C)CO)C(=O)Cc2cc(NC(=O)C3CC3)ccc2O[C@@H]1CN(C)Cc1ccc(-c2ccccc2)cc1,nt,nt,nt,nt,-1.8,-1.4,nt,nt,nt,nt
CCc1ccc(CN2CCC(n3nccc3NC(=O)c3ccccc3OC)CC2)o1,-1.0,nt,nt,nt,1.9,-0.4,nt,nt,nt,nt

# Assay outcomes (PubChem BioAssay)
